Results as given in ChEMBL document CHEMBL3588831, “Synthesis and in Vivo Evaluation of [123I]Melanin-Targeted Agents” (J Med Chem, 2015).

Columns and labels:
[1] = Retention time of the compound by HPLC method; assay type: physicochemical
[2] = test system: Brain; experiment: Drug distribution in brain of C57BL/6J mouse bearing mouse B16F0 cells at 18 to 20 MBq, iv measured over 72 hrs by SPECT imaging study; assay type: ADME, organism-based; settings: in vivo
Summary of the method: (§1)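 Female C57BL/6J mice bearing s.c. B16F0 tumors (11 days growth) received 18−20 MBq in 100 μL via lateral tail vein (n = 3). Isoflurane anesthesia (5% induction, 2−2.5% maintenance) on a 37 °C heating pad. Planar γ-camera imaging at 10−60 min (5 min frames), 3 and 6 h, 24, 48 and 72 h. Radioactivity localization assessed visually.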

[3] = Drug distribution in thyroid gland of C57BL/6J mouse bearing mouse B16F0 cells at 18 to 20 MBq, iv after 72 hrs by SPECT imaging study; assay type: ADME, organism-based; settings: in vivo
Summary of the method: (§2)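 Female C57BL/6J mice (5–6 weeks) were inoculated s.c. on the left flank with 3 × 10^5 B16F0 cells in PBS and used after 11 days, with tumors 2–12 mm. Each received 18–20 MBq in 100 μL by lateral tail vein (n = 3 per tracer). Planar SPECT was done under isoflurane at 10–60 min, 3, 6, 24, 48 and 72 h. ROI pixel values were decay-corrected.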

[4] = Drug distribution in eyes of C57BL/6J mouse bearing mouse B16F0 cells at 18 to 20 MBq, iv measured over 72 hrs by SPECT imaging study; assay type: ADME, organism-based, Eye; settings: in vivo; summary of the method: as §2
[5] = Drug distribution in thyroid gland of C57BL/6J mouse bearing mouse B16F0 cells at 18 to 20 MBq, iv after 24 hrs by SPECT imaging study; assay type: ADME, organism-based; settings: in vivo; summary of the method: as §2
[6] = Drug distribution in thyroid gland of C57BL/6J mouse bearing mouse B16F0 cells at 18 to 20 MBq, iv after 3 hrs by SPECT imaging study; assay type: ADME, organism-based; settings: in vivo; summary of the method: as §2
[7] = test system: Brain; experiment: Drug distribution in brain of C57BL/6J mouse bearing mouse B16F0 cells at 18 to 20 MBq, iv within 1 hr by SPECT imaging study; assay type: ADME, organism-based; settings: in vivo; summary of the method: as §1

| SMILES | Retention_time [1] | Drug uptake [2] | Drug uptake [3] | Drug uptake [4] | Drug uptake [5] | Drug uptake [6] | Drug uptake [7] |
| --- | --- | --- | --- | --- | --- | --- | --- |
| O=C1c2ccccc2CN1CC(=O)N1C[C@@H]2C[C@H]1CN2Cc1ccc([123I])cc1 | 15.9 min | Not Active | Active | Active |  |  |  |
| O=C(CN1Cc2ccccc2C1=O)N1CCCN(Cc2ccc([123I])cc2)CC1 | 14.5 min | Not Active | Active | Active |  |  |  |
| CCN(CC)CCNC(=O)c1cnc2cc([123I])ccc2n1 | 15.7 min | Active |  | Active |  | Active | Active |

The remaining lines, values ahead:

| Retention_time [1] | Drug uptake [2] | Drug uptake [3] | Drug uptake [4] | Drug uptake [5] | Drug uptake [6] | Drug uptake [7] | SMILES |
| --- | --- | --- | --- | --- | --- | --- | --- |
| 17.3 min | Not Active |  | Active |  |  |  | O=C(CN1Cc2ccccc2C1=O)N1CCN(Cc2ccc([123I])cc2)CC1 |
| 16 min | Not Active |  | Active | Active |  |  | O=C(c1cccnc1)N1CCN(Cc2ccc([123I])cc2)CC1 |
